In assay [1] the test system is Rattus norvegicus. Nature of the assay: Antinociceptive activity in ip dosed Wistar rat partial sciatic nerve ligation model assessed as reversal of tactile allodynia after 120 mins. It counts as functional. The note with it: 2 h. The method, boiled down:
(§1)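 Wistar rats (200–250 g) with nerve injury, compounds i.p. in 30% v/v PEG 400; dose–response curves in each sensory test (spontaneous pain and cold allodynia as paw withdrawal duration; tactile allodynia and hyperalgesia as withdrawal threshold). ED50 linearly interpolated between doses just above and below 50% response; time of peak effect recorded.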

Assay [2] relates to Rattus norvegicus. Briefly: Antinociceptive activity in ip dosed Wistar rat chronic constriction injury model assessed as reversal of tactile allodynia after 60 mins. It counts as functional. As to conditions: 1 h. The method, boiled down:
as §1

A word on the ED50: it is the midpoint of the dose-response relation. With `CCN1CCc2c(c(C(C)(C)C)nn2C(=O)Nc2ccc(C)cc2C)C1`, the results for the ED50 in assay [1] and in assay [2] were 36.1 mg/kg and 23.4 mg/kg, respectively.
